Assay outcomes as filed in PubChem.
Rows were chosen to be rich in hits. Some 1.1% of all compounds tested hit in one or more screens of this group.
hK5 inh: human KLK5 protease inhibitors, primary screen, biochemical, 1536-well | recombinant hK5, fluorogenic AMC substrate cleavage | inhibition, % at 5 µM | 210,000 tested, 0.59% active;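 active = inhibition of 40% or more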;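 also: 0% = enzyme controls without compound and 100% = no-enzyme blanks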
Calb biofilm kill: clotrimazole potentiators killing C. albicans biofilm, primary screen, 4-compound mixtures. C. albicans biofilm persisters + clotrimazole, fluorescence viability; primary screen in compound mixtures of four per well. inhibition, % at 7.6 µM. 120,000 tested, 0.02% active. AID 1242, 2008;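 active = inhibition above 30.3% in the primary screen of four-compound pools, then above 30% when the compound was retested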;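 also: compounds exposed to preformed 24 h biofilms for 48 h; 0% = untreated biofilm control and 100% = clotrimazole plus chlorhexidine kill blank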
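Probe or stimulus – Clotrimazole 50 µg/mL co-treatment · System – C. albicans biofilms · Schedule – 24 h biofilm formation, then 48 h compound exposure, 37 °C · Evaluation – percent inhibition of biofilm viability · Technique – 2-h Alamar Blue fluorescence, 535/590 nm excitation/emission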
FXIIa inh 1536: human FXIIa protease inhibitors, primary screen, biochemical, 1536-well; Coagulation factor XII (Homo sapiens), P00748; purified FXIIa, Boc-QGR-AMC fluorogenic substrate, 2 h; inhibition, % at 5 µM; 220,000 tested, 0.3% active; in the data active = inhibition above about 40%;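 also: 0% = enzyme with no compound and 100% = blank without enzyme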
Furin inh: human furin inhibitors, primary screen, biochemical, fluorescence intensity; inhibition, % at 20 µM or 30 µM; AID 463115, 2010; purified furin, fluorogenic substrate cleavage; P09958; 220,000 tested, 0.061% active; in the data active = inhibition above about 25%
Target sequence (P09958 108-714 limits assumed): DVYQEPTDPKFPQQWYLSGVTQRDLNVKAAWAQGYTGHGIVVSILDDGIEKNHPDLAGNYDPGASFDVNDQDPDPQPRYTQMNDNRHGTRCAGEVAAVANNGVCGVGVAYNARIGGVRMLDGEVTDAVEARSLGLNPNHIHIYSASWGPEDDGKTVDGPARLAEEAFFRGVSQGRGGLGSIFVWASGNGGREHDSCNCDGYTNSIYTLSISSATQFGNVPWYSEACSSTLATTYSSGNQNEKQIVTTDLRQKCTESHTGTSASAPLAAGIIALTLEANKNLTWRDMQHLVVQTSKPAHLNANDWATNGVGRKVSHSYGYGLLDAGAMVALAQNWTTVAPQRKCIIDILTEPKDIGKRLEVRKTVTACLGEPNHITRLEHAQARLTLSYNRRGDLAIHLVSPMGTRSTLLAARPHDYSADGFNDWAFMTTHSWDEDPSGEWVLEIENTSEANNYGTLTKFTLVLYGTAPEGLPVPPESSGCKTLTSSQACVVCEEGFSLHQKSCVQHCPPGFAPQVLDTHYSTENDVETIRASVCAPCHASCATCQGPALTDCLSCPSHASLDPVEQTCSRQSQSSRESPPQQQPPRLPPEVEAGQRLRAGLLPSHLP
thrombin 1536: human alpha-thrombin inhibitors, primary screen, counter-screen for coagulation protease inhibitor project, biochemical, 1536-well, fluorogenic AMC substrate. Boc-VPR-AMC fluorogenic substrate cleavage. inhibition, % at 5 µM. 220,000 tested, 0.26% active. AID 1046, 2008;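 active = inhibition at or above 40%; inactive = inhibition below 40%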;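 also: 0% = enzyme with no compound and 100% = wells without enzyme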
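System – human alpha-thrombin · Medium – pH 7.5 Tris (50 mM) with NaCl 150 mM, Tween 20 0.05% · Compound – single-point dosing at 5 µM, 0.2% DMSO · Incubation – enzyme reaction carried out at room temperature · Technique – fluorescence of released AMC, ex 355 nm, em 460 nm · Read-out basis – % inhibition of thrombin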
FXIa inh: human FXIa protease inhibitors, primary screen, biochemical, 1536-well | 220,000 tested, 0.14% active | purified FXIa, Boc-Glu-Ala-Arg-AMC fluorogenic substrate | AID 798, 2007 | Coagulation factor XI (Homo sapiens), P03951 | inhibition, % at 5 µM;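 active = inhibition of at least 40%; inactive = inhibition below 40%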;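 also: fluorescence of freed AMC excited at 355 nm; 0% = enzyme without compound and 100% = no enzyme blank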
Active calls of the source: *; i = inactive; x = no result shown.

SMILES | hK5 inh | Calb biofilm kill | FXIIa inh 1536 | Furin inh | thrombin 1536 | FXIa inh
O=C(Nc1ccc(F)cc1F)c1ccc(-n2cccn2)nc1 | 0 | 6 | 4 | -16 | -2 | -4
NC(=O)c1c(N)sc2c1CCC2 | 17 | 2 | 41* | 0 | 20 | 8
CCC(C)(C)NC(=O)/C=C/c1ccc(OC)c(S(=O)(=O)N2CCOCC2)c1 | 43* | 6 | 24 | 0 | 18 | 12
COc1ccc(S(=O)(=O)NCc2c(-c3ccccc3)noc2C)c(OC)c1 | 31 | 14 | 29 | -5 | 10 | 59*
O=C(COc1ccc(Cl)cc1Cl)N1CCN(c2ccccn2)CC1 | -5 | 8 | 3 | -11 | -7 | -5
COc1ccc(CSc2nc3ccccc3c(=O)n2CCCN2CCOCC2)cc1F | 6 | 10 | 9 | -16 | -2 | 1
COc1ccc(OC)c(Cc2nnc(CCC(=O)N3CCC(N4CCCCC4)CC3)o2)c1 | 44* | 8 | 32 | -3 | 23 | 30
O=C(N/N=C/c1ccc(O)c(O)c1O)/C(=C/c1ccc([N+](=O)[O-])cc1)NC(=O)c1ccccc1 | i | x | 41* | -3 | 6 | 27
CCn1c(C)nc2cc(C(=O)N/N=C(\C)c3ccc(OC)cc3O)ccc21 | 30 | 8 | 36 | 10 | 58* | 43*
Cc1ccccc1NC(=O)c1ccccc1NC(=O)Cc1cccc2ccccc12 | -6 | 16 | 13 | 1 | 1 | 4
COc1ccc(C2=NN(CN3C(=O)C(=O)c4ccccc43)C(c3cccc([N+](=O)[O-])c3)C2)cc1 (centres undefined) | -2 | 18 | 5 | -9 | -4 | -2
CCOC(=O)c1sc2ncn(/N=C/c3cccnc3)c(=O)c2c1C | 7 | x | -2 | -11 | -5 | -12
COC(=O)c1[nH]c(C)c(/C(O)=C2\C(=O)C(=O)N(CCN(C)C)C2c2cc(OC)ccc2OC)c1C (centres undefined) | -16 | x | 19 | -12 | 4 | 2
CC(=O)c1ccc(NC(=O)/C(Cl)=C/c2ccccc2)cc1 | 34 | 6 | 33 | -10 | 19 | 57*
C=CCOc1ccc(/C=N/O)cc1Cl | -25 | 10 | 1 | -19 | -6 | -4
Cc1cccc(NC(=S)NC(=O)/C=C/c2ccccc2)n1 | 27 | 7 | 26 | -4 | 50* | 29
Cc1ccc(CN(CC(=O)NC2CCCC2)C(=O)CSc2nnc(COc3ccccc3)o2)cc1 | 4 | 21 | 14 | 25* | -4 | 8
CCc1ccc(S(=O)(=O)ON2C(=O)c3ccccc3C2=O)cc1 | 1 | -7 | 15 | -15 | 60* | 22
Fc1ccc(-c2csc3ncnc(Nc4ccc(N5CCOCC5)cc4)c23)cc1 | 42* | x | -13 | -28 | -2 | -4
COc1cc(/C=N/NC(=O)c2ccc(CN3C(=O)c4cccc5cccc3c45)cc2)cc(OC)c1O | 24 | 19 | 27 | -3 | 13 | 50*
CCc1ccc(N(C(C)=O)c2nc(CCl)cs2)cc1 | 88* | 5 | 24 | -4 | 12 | 30
Cc1ccc(-c2csc(NC(=O)N3CCOCC3)n2)cc1 | 6 | 24 | 5 | -23 | -1 | -2
O=C(Nc1ccccc1)N1CCN(c2ncccn2)CC1 | -11 | x | 13 | -23 | -6 | 0
CC(=O)OCC1(C)CN(c2ccccc2)N(C(=O)c2ccc(F)cc2)C1=O (centres undefined) | 2 | -5 | 10 | -16 | 23 | 7
CCOc1ccc(NS(=O)(=O)c2ccc(NC(=S)NC(=O)C(C)C)cc2)cc1 | 52* | x | 15 | -6 | 7 | 1
SMILES | hK5 inh | Calb biofilm kill | FXIIa inh 1536 | Furin inh | thrombin 1536 | FXIa inh
O=C(c1ccco1)[C@@H]1[C@@H]2C(=O)N(c3ccccc3)C(=O)[C@@H]2C2c3ccccc3C=CN21 (some centres undefined) | x | x | x | -9 | x | x
CC1CCN(CC(=O)Nc2ccccc2C#N)CC1 | 23 | x | 24 | -20 | 43* | 14
O=C(Nc1ccc(F)cc1F)c1ccc(-n2cncn2)nc1 | -5 | x | 6 | -20 | 44* | -3
Cn1c(NCCc2ccccc2)cc(=O)n(C)c1=O | 3 | x | 77* | -18 | -2 | -2
O=C(Nc1ncnc2sc3c(c12)CCCCC3)c1ccccc1 | -28 | x | -8 | -4 | -12 | -6
O=C(C1Cc2ccccc2CN1S(=O)(=O)c1cccs1)N1CCCCC1 (centres undefined) | -12 | x | 12 | 28* | -1 | -1
Cc1ccc(NC(=O)/C(=C\c2ccc([N+](=O)[O-])cc2)NC(=O)c2ccccc2)cc1 | -5 | x | 15 | -10 | 4 | 6
O=C(NCC1CCCN(Cc2ccccc2F)C1)c1cccc(C(F)(F)F)c1 (centres undefined) | x | 17 | 13 | 0 | -8 | 7
Cc1nc(SCC(=O)c2ccccc2)[nH]c(=O)c1Oc1ccc(Cl)cc1 | 64* | 28 | 22 | 1 | 34 | 29
Cc1ccc(NCCC(=O)c2ccc(Cl)cc2)cc1C | 47* | x | 13 | -11 | 8 | 4
CC(/C=N/NC(=O)c1cnccn1)=C\c1ccco1 | 2 | 20 | 5 | -21 | -1 | 10
CCCCOc1cccc(C(=O)N(Cc2ccco2)C2CCS(=O)(=O)C2)c1 (centres undefined) | -9 | x | 15 | -25 | 1 | 5
Cc1c(C)[n+](=O)c(-c2cccs2)c(C)n1[O-] | -12 | x | -7 | -12 | -1 | -7
Cn1nccc1NC(=O)Nc1cccc(Cl)c1 | 2 | 13 | 13 | -27 | -2 | 2
CCOC(=O)CSc1nnc(NC(=O)c2cc([N+](=O)[O-])cc([N+](=O)[O-])c2)s1 | 18 | 3 | 21 | 10 | 92* | 13
O=C(NCc1ccco1)C1CC(c2ccccc2C(F)(F)F)=NO1 (centres undefined) | 19 | 15 | 21 | 5 | 21 | 72*
O=c1[nH]c(/C=C/c2ccccc2OC(F)F)nc2c1cnn2-c1ccccc1 | -14 | 11 | -8 | -10 | -7 | 6
CCSc1ccc(C(=O)NCC(=O)O)cc1 | -2 | 8 | 5 | -22 | -3 | 0
O=c1c2c3c(sc2n(CCN2CCCCC2)c(=O)n1Cc1ccco1)CCCCC3 | 44* | x | 26 | -13 | 12 | 10
CCOc1ccc(NC(=O)CSC2=NCCN2)cc1 | 47* | 3 | 13 | -14 | 5 | 10
CS(=O)(=O)N(CC(=O)N/N=C/c1ccccc1C(=O)O)c1cccc(Cl)c1Cl | 16 | 5 | 57* | -8 | 20 | 36
CCCNC(=O)N1CCN(c2ncccn2)CC1 | 61* | 9 | 19 | -23 | 24 | 17
O=S1(=O)CCN(Cc2ccc(Cl)c(C(F)(F)F)c2)CC1 | 8 | 9 | 3 | -21 | -2 | -2
Cn1cc(C(=O)c2ccc(Cl)cc2Cl)cc1C(=O)N/N=C(\N)COc1ccc(Cl)cc1 | -9 | 8 | 9 | -23 | 0 | 2
Cc1cc(C(=O)NNS(=O)(=O)c2cccc(Cl)c2)nn1C(C)(C)C | 6 | 10 | 11 | -32 | 2 | 10
